Screening results: PubChem, several laboratories
Rpn11 block – Rpn11 (human) deubiquitinase inhibition | O00487 | human 26S proteasome, Ub4-pepOG fluorescence polarization; 20S core pre-blocked with epoxomicin | inhibition, % at 20 µM | hit rate 0.59% among 360,000;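 active = inhibition at 20 µM, scaled to each plate's controls, above about 33%, limit read from the data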
TPT1 inhibitor – C. albicans TPT1 enzyme inhibition | inhibition, % at 5 µM | AID 1962 | recombinant caTPT1, FP RNA substrate dephosphorylation | hit rate 0.81% among 300,000;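 active = inhibition above the mean of all tested compounds plus 3 SD, set per screening campaign, cut at about 24% in these data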;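 note: plate controls were DMSO alone for no effect and ferristatin control at 100 nM for full effect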
IDE act – IDE (human) activation, cell-based | P14735 | HEK cells, FAbeta-B cleavage, fluorescence polarization; 0% vehicle, 100% cell-free pure enzyme wells | activation, % at 5.96 µM | hit rate 0.073% among 340,000 | AID 493087;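 active = activation above the mean of all tested compounds plus 3 SD, set per screening campaign, cut at about 17% in these data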
CSN inh – blocks human CSN-mediated cullin deneddylation; hit rate 0.38% among 360,000; Q92905; inhibition, % at 12.5 µM; Purified CSN, SCF-Nedd8-OG deneddylation, fluorescence polarization;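 active = pattern-corrected inhibition above about 35%, with an unprinted fluorescence ratio check between 0.5 and 1.5, limit read from the data, passing the limit was not always enough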;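 note: 0% = enzyme with substrate and 100% = substrate without enzyme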
Target sequence (Q92905 whole entry, looked up, one chain of several): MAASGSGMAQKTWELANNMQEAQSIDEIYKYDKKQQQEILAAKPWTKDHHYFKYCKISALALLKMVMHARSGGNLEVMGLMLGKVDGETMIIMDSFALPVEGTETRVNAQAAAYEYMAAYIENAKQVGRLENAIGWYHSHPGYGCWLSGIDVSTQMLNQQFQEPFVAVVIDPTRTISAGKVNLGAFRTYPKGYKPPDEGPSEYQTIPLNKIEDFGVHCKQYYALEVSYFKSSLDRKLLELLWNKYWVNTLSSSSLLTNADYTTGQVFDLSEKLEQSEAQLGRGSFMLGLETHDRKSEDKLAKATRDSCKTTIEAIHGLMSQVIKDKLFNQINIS
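Detection – fluorescence polarization · System – HEK293T-derived human Csn5 enzyme · Controls – substrate-only high control, full reaction low control · Timing – 90 min, room temperature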
IDE cell inh – inhibits human insulin-degrading enzyme in HEK cells. P14735. FAbetaB cleavage, fluorescence polarization. inhibition, % at 5.59 µM. hit rate 0.41% among 320,000. AID 434962;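 active = percent inhibition above the average of all tested compounds plus 3 SD, set per screening campaign, cut at about 16% in these data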;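 note: IDE supplied by intact live HEK cells; FP after avidin binding of uncleaved biotin substrate so inhibition keeps polarization high; 0% = DMSO wells and 100% = 60 µM reference IDE inhibitor Ii1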
HNF4A DNA FP – change in binding of human HNF4 alpha to DNA. P41235. HNF4a-FITC DNA binding, fluorescence polarization, 1 h. activity change, % at 10 µM. hit rate 0.3% among 360,000. AID 1224865; in the data active = activity change above about 30%, passing the limit was not always enough
Target sequence (P41235 whole entry, looked up): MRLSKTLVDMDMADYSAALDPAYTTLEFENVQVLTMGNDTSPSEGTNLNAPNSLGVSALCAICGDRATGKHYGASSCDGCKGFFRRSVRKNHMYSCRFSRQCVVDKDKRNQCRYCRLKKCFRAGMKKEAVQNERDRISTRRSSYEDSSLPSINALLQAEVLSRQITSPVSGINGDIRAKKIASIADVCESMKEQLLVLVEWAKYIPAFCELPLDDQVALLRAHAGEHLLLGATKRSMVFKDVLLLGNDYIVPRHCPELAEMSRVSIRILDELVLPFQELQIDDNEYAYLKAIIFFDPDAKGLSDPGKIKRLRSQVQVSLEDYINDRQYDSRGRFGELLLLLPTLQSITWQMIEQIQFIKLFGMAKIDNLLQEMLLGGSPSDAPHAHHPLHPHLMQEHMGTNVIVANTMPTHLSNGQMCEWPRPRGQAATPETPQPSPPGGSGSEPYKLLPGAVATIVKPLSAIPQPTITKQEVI
caTPT1 confirm – confirmation of Candida albicans TPT1 inhibitors | shares compounds with TPT1 inhibitor | recombinant caTPT1, fluorescence polarization, RNase T1 coupled | inhibition, % at 5 µM | hit rate 74% among 2,400 | AID 2149;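 active = inhibition above the primary screen limit, the mean inhibition of all tested compounds plus 3 SD, cut at about 25% in these data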
RNase T1 inh – RNase T1 inhibition in TPT1 counter-screen | shares compounds with TPT1 inhibitor | RNase T1 cleavage, fluorescence polarization, 1536-well | inhibition, % at 5 µM | hit rate 83% among 2,400;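 active = inhibition above the solvent-only control well mean plus 3 SD, limit set per screening run, cut at about 23% in these data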;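 note: plate controls were DMSO wells with enzyme for no effect and wells without RNase T1 for full effect; inhibitors block cleavage so intact labeled substrate keeps polarization high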
IDE cell inh cf – cellular human IDE inhibition, confirmation. shares compounds with IDE cell inh. HEK cells, FAbetaB cleavage, fluorescence polarization. inhibition, % at 5.59 µM. hit rate 51% among 1,200. AID 435028;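 active = mean inhibition across triplicate wells above the cutoff set by the earlier primary insulin-degrading enzyme screen, cut at about 16% in these data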;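 note: 0% = DMSO wells and 100% = 60 µM reference IDE inhibitor Ii1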
HEK293 tox – HEK cell cytotoxicity, counter-screen for IDE inhibitors; shares compounds with IDE cell inh; HEK293 cytotoxicity, ATP luminescence; inhibition, % at 5.59 µM; hit rate 28% among 1,200; in the data active = inhibition above about 22%;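 note: 0% = vehicle wells and 100% = reference cytotoxic drug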
* marks the source's active call; other numbers are inactive results; nt = no result given. Rows were chosen to be rich in hits. Some 1.7% of all compounds tested hit in one or more screens of this group.

SMILES | Rpn11 block | TPT1 inhibitor | IDE act | CSN inh | IDE cell inh | HNF4A DNA FP | caTPT1 confirm | RNase T1 inh | IDE cell inh cf | HEK293 tox
O=C(C1=NN(c2ccccc2)C2C(=O)N(c3cccc(Cl)c3)C(=O)C12)c1ccccc1 (stereo not given) | -30.9 | 33.4* | -23.1 | 5.6 | 30.7* | 9.6 | 36.6* | 51.3* | 27.9* | 10.8
CC(=O)c1cc(NC(=O)c2ccc(Cl)cc2)c(=O)oc1/C=C/N(C)C | nt | 132.2* | -42.8 | 55.3* | 16.6* | 120.8* | 107.7* | 110.4* | 53.8* | 12.5
CC1CCN(c2nnc(-c3cccs3)c3ccccc23)CC1 | 4.7 | 0.1 | -2.1 | 1.3 | 1.2 | 4.5 | nt | nt | nt | nt
COc1ccc(OC)c(/C=C2\Oc3cc(OCC(=O)N4CCC(C(=O)O)CC4)ccc3C2=O)c1 | 14.9 | 29.2* | -36.3 | 2.5 | 22.1* | 3.4 | 47.6* | 56.6* | 65.3* | 8.1
CCc1cccc2cc3c(N)c(C(=O)Nc4ccc(S(=O)(=O)N5CCCC5)cc4)sc3nc12 | nt | 38.8* | -10.6 | 24.6 | 25.4* | 13.1 | 32.9* | 42.4* | 17.9* | 30.8*
CCCN1CCC2(CC1)C(C#N)=C(N)Oc1c2sc2nc(C)cc(C)c12 | 6.5 | 24.1* | -13.4 | -2.0 | 22.8* | 1.2 | 19.3 | 27.4* | 7.3 | 11.8
CN(Cc1ccccc1)/C(=N/O)c1cccc(Cl)c1 | 4.1 | 3.2 | 2.7 | 8.9 | 1.4 | -0.3 | nt | nt | nt | nt
COc1cc(/C=C2\SC(N)=NC2=O)cc(Br)c1O | nt | 58.9* | -40.9 | 47.4* | 55.1* | 37.5* | 68.7* | 77.9* | 70.2* | 6.2
COc1ccccc1-c1ccc2nnc(SC)n2n1 | 0.1 | 0.7 | 4.3 | 2.4 | -3.6 | -2.2 | nt | nt | nt | nt
CCOC(=O)C1=C(c2ccccc2)N=c2s/c(=C\c3ccc(O)cc3)c(=O)n2C1c1cccs1 (stereo not given) | nt | 31.2* | -31.4 | 45.4* | 23.1* | 21.7 | 52.5* | 60.2* | 114.9* | 41.4*
CN(C)c1ccc(/C=C2\SC(=S)N(Nc3ncc(C(F)(F)F)cc3Cl)C2=O)cc1 | nt | 123.0* | -154.5 | -68.4 | 48.7* | 165.7 | 141.1* | 129.5* | 129.9* | 10.2
C#CCOCCOCCOCCNc1nc(N2CCN(C(=O)[C@H](CCCCN)n3cc([C@@H](N)C(C)CC)nn3)CC2)nc(N2CCN(C(=O)[C@H](CCCCN)n3cc([C@@H](N)CO)nn3)CC2)n1 (stereo not given in full) | nt | -0.5 | nt | nt | 1.7 | nt | nt | nt | nt | nt
CCCN1CCc2c(sc(NC(=S)NC(=O)c3ccccc3)c2C#N)C1 | nt | 87.5* | -33.1 | -98.3 | 38.6* | 93.0 | 61.9* | 70.7* | 9.4 | 12.9
CCCCCCc1cc2cc(-c3nnc(-c4ccccc4O)o3)c(=O)oc2cc1O | nt | 121.3* | -70.2 | -73.1 | 37.8* | -98.1 | 113.7* | 112.8* | 117.7* | 8.0
N#Cc1c(N2CCCC2)ccc(Br)c1Cl | -1.9 | 2.4 | 1.9 | -2.7 | -1.4 | -0.5 | nt | nt | nt | nt
CN(C)c1ccc(/C=C/c2nc3ccccc3c(=O)n2-c2ccc(C(=O)O)cc2)cc1 | nt | 143.8* | -115.1 | -75.9 | 130.6* | 151.3 | 159.0* | 143.4* | 133.9* | 8.5
CCN(CC)c1ccc(/C=C2/C(=O)c3ccc(C(=O)O)cc3C2=O)cc1 | nt | 136.2* | -71.5 | 90.4 | 138.4* | 82.2* | 121.5* | 113.9* | 26.1* | 16.3
CC(=O)Nc1cccc(C(=O)/C=C/c2ccc(N(C)C)cc2)c1 | nt | 102.8* | -174.2 | 135.2 | 55.8* | 83.1* | 99.9* | 99.1* | 50.9* | 13.6
O=C(CC[C@H]1O[C@@H](n2ccc(=O)[nH]c2=O)[C@H](O)[C@@H]1O)N[C@H](Cc1ccccc1)C(=O)NCCCc1ccccc1 | 5.8 | nt | nt | -0.1 | nt | 10.2 | nt | nt | nt | nt
O=C(Nc1ccc2c(c1)C(=O)NC2=O)c1ccc2ncsc2c1 | 0.6 | -1.1 | -5.9 | 5.3 | 1.8 | 2.2 | nt | nt | nt | nt
CN(C)c1ccc(/C=C/C(=O)c2c(O)c3ccccc3oc2=O)cc1 | nt | 55.2* | -71.0 | 94.9 | 24.9* | 21.3 | 70.4* | 79.5* | 36.5* | 4.8
Cc1ccccc1-n1c(O)c(/C=C/C=Nc2ccccc2)c(=O)[nH]c1=O | nt | 153.7* | -70.7 | 30.9 | 65.5* | 170.9 | 168.4* | 157.1* | 84.8* | 6.9
CC(=O)NC(c1ccc(F)c(F)c1)c1nc(-c2ccc(C)c(C)c2)cs1 (stereo not given) | -3.5 | nt | nt | -2.7 | nt | 1.8 | nt | nt | nt | nt
CN1/C(=C\C=C(/C#N)C(=O)Nc2ccccc2F)C(C)(C)c2ccccc21 | nt | 123.1* | -44.3 | 123.2 | 24.8* | 101.6 | 94.6* | 92.9* | 35.2* | 14.1
CCOc1ccc(CCNC(=O)COC(=O)c2nccnc2N)cc1OCC | 9.4 | 2.2 | 2.1 | 0.8 | 5.8 | 6.2 | nt | nt | nt | nt
SMILES | Rpn11 block | TPT1 inhibitor | IDE act | CSN inh | IDE cell inh | HNF4A DNA FP | caTPT1 confirm | RNase T1 inh | IDE cell inh cf | HEK293 tox
CC(C)N1CCc2c(sc(NC(=S)NC(=O)c3ccccc3)c2C#N)C1 | nt | 94.3* | -12.9 | 40.3* | 19.2* | 43.8* | 80.8* | 85.5* | 10.6 | 10.5
CSc1ncccc1C(=O)NC1CC(C)(C)Cc2c1cnn2-c1ccccc1C (stereo not given) | -5.0 | -2.1 | 1.0 | -0.6 | 1.4 | -2.5 | nt | nt | nt | nt
O=C(COc1ccccc1Cl)NCCNC(=O)c1cccnc1 | -1.8 | -0.6 | 0.3 | -1.4 | 7.4 | -4.0 | nt | nt | nt | nt
O=C(O)COc1ccccc1/C=C1\SC(=S)N(/N=C/c2ccccc2O)C1=O | 2.7 | 1.7 | -1.7 | 12.8 | 2.4 | 5.3 | nt | nt | nt | nt
CN(C)c1ccc(/C=C2\SC(=O)N(CCc3nnc(N)s3)C2=O)cc1 | nt | 99.5* | -18.8 | 32.3 | 30.2* | 97.2* | 91.5* | 102.4* | 22.3* | 14.3
Cc1nnc(N2CCC(C(=O)N3CCCCCC3)CC2)c2nn(-c3ccc(Cl)cc3)c(C)c12 | -2.8 | -1.8 | -0.7 | -1.0 | 1.5 | 1.4 | nt | nt | nt | nt
CC(=O)c1sc(N/N=C\c2ccccc2O)nc1C | nt | 135.8* | -37.4 | 12.9 | 30.7* | 34.7* | 118.0* | 114.8* | 47.5* | 6.1
CCOC(=O)CC[C@H](NC(=O)Cn1cnc2c(SC)nc(N)nc21)C(=O)OCC | 3.5 | nt | 1.8 | -4.6 | -3.1 | -2.4 | nt | nt | nt | nt
CCN(CC)c1ccc(/C=C(\C#N)C(=O)NCc2ccco2)cc1 | nt | 110.0* | nt | nt | 90.2* | nt | 103.7* | 113.5* | 51.8* | 14.5
